# Source: PMC7941214 (Journal of medicinal chemistry, 2019)
# Columns and labels:
# A. baumannii NCTC 13420 = test: Broth microdilution MIC/MBC, A. baumannii; type: cell-based, Acinetobacter baumannii
# P. aeruginosa NCTC 13437 = test: Broth microdilution MIC/MBC, P. aeruginosa; type: cell-based, Pseudomonas aeruginosa
# Outline: (§1)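 CLSI broth microdilution in cation-adjusted Mueller–Hinton broth. Log-phase cultures were diluted to 7.5 × 10^5 CFU/mL, then mixed 1:1 with 2-fold serial dilutions of gold complexes from DMSO or water stocks, in triplicate, and held 37 °C, 18 h, static. MIC: lowest concentration giving >90% inhibition by OD600 against medium-only and bacteria-only wells. […] E. coli ATCC 25922 quality control was checked each run with ciprofloxacin and […].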
# E. cloacae NCTC 13405 = test: Broth microdilution MIC/MBC, E. cloacae; type: cell-based, Enterobacter cloacae
# Outline: as §1
# [1] = test system: K. pneumoniae ATCC 700603; test: Broth microdilution MIC/MBC, K. pneumoniae; type: cell-based, Klebsiella pneumoniae
# Outline: as §1
# S. aureus JE2 (USA300) = test: Broth microdilution MIC/MBC, S. aureus; type: cell-based, Staphylococcus aureus; details: value in parentheses
# Outline: as §1
# E. faecium ATCC 700221 = test: Broth microdilution MIC/MBC, E. faecium; type: cell-based, Enterococcus faecium
# Outline: as §1
# E. coli ATCC 25922 = test: Broth microdilution MIC/MBC, E. coli; type: cell-based, Escherichia coli
# Outline: as §1
# all strains = test: Broth microdilution, all strains taken together; type: cell-based; details: vs auranofin
# Log P determination = details: n-octanol/water, Au by FAAS
# [2] = value before the parentheses, two values = two repeats
compound,measurement,setting,value
"CC[PH](CC)(CC)[Au][S]c1ccc(N)cc1 [Compound 17, (4-Aminobenzenethiolato)(triethylphosphine) Gold(I)]",MIC A. baumannii NCTC 13420,A. baumannii NCTC 13420; [2],18 µM
same,MBC A. baumannii NCTC 13420,A. baumannii NCTC 13420; value in parentheses,18 µM
same,MIC P. aeruginosa NCTC 13437,P. aeruginosa NCTC 13437; [2],146 µM
same,MBC P. aeruginosa NCTC 13437,P. aeruginosa NCTC 13437; value in parentheses,146 µM
same,MIC E. cloacae NCTC 13405,E. cloacae NCTC 13405; [2],36 µM
same,MBC E. cloacae NCTC 13405,E. cloacae NCTC 13405; value in parentheses,36 µM
same,MIC K. pneumoniae ATCC 700603,[1]; [2],36 µM
same,MBC K. pneumoniae ATCC 700603,[1]; value in parentheses,36 µM
same,"fold enhancement of activity over auranofin, K. pneumoniae",[1]; vs auranofin,10
same,MBC S. aureus JE2 (USA300),S. aureus JE2 (USA300),0.07 µM
same,MIC E. faecium ATCC 700221,E. faecium ATCC 700221; [2],0.02 µM
same,MBC E. faecium ATCC 700221,E. faecium ATCC 700221; value in parentheses,0.1 µM
same,"fold enhancement of activity over auranofin, E. faecium",E. faecium ATCC 700221; vs auranofin,more than 7
same,MIC E. coli ATCC 25922,E. coli ATCC 25922; [2],9 µM
same,MBC E. coli ATCC 25922,E. coli ATCC 25922; value in parentheses,9 µM
same,"fold enhancement of activity over auranofin, all strains",all strains,up to 10
same,log P,Log P determination,1.36
